UPR XBP1 act: adaptive UPR (XBP1) activation | CHO-XBP1 luciferase reporter, IRE1-XBP1 UPR activation, luminescence; percent of tunicamycin response, DMSO as zero | activation, % at 20 µM | 0.33% of 330,000 active | AID 463104;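 active means versus positive control, 20 µM dose yields 30% or more activation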;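 further: 100% = tunicamycin at 10 µg/mL and 0% = DMSO only wells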
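Material: CHO-XBP1 cells stably carrying IRE1-XBP1-driven luciferase reporter | Medium: F12 with 10% serum | Compound dosing: 20 µM single concentration, DMSO 1% | Incubation: Overnight seeding at 37 °C, 6 h compound treatment at 37 °C | Detection: Steady-Glo luminescence read | Read-out basis: % activation of reporter signal versus tunicamycin and DMSO controls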
UPR CHOP act: apoptotic UPR (CHOP) activation; activation, % at 10 µM; AID 449763; 0.34% of 330,000 active; CHO-CHOP luciferase reporter, luminescence; percent of tunicamycin response over DMSO baseline;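 active means at 10 µM dose, activation of 40% or more, normalized to positive control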;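 further: 100% = tunicamycin at 10 µg/mL and 0% = DMSO alone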
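System: CHO-CHOP luciferase reporter cell line; amount: 500 cells/well; buffer or medium: F12 medium containing 10% fetal bovine serum; incubation: 6 h compound exposure at 37 °C after overnight seeding; measured by: luciferase luminescence after 10 min with Steady-Glo reagent; evaluation: % reporter activation, DMSO baseline versus tunicamycin full activation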
B2AR ag: agonists of human beta-2 adrenergic receptor inducing internalization. P07550. 0.43% of 340,000 active. Am2.2-beta2AR cells, FAP receptor internalization, flow cytometry. response, % (test concentration not listed). AID 504454;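 active means response above a set limit, near 3 SD of response in nonfluorescent compounds, cut at about 42% in these data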
Target sequence (P07550 whole entry, looked up): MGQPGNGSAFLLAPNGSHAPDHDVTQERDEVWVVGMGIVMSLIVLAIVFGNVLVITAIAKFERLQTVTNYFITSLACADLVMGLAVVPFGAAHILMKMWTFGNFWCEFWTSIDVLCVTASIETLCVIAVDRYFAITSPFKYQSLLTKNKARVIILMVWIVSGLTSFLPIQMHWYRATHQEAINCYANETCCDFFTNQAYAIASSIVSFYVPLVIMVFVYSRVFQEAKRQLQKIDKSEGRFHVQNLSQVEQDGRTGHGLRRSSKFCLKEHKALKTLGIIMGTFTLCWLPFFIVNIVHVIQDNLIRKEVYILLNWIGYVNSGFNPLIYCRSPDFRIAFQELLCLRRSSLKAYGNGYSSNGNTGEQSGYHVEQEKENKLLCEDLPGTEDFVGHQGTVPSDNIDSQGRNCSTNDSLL
T cell HTS: modulates CD8 T cell binding to vesicles; 0.068% of 330,000 active; AID 2052; 2C CD8+ T cell-vesicle binding, flow cytometry; stronger effect = lower value; response (vesicle binding), % at 7 µM;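 active means response, share of CD8 T cells binding vesicles, and their 90th percentile fluorescence all below set limits, cut at about 80% in these data, passing the limit was not always enough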;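 further: values below 100% mean blocked vesicle binding to the CD8+ T cells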
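Assay system: 2C TCR transgenic mouse naive CD8+ T cells, MACS-purified | Read-out: CD8+ gate FL2 mean fluorescence as % of same-row positive control | Signal: High-throughput flow cytometry with anti-B7-1 and anti-CD8 staining | Timing: Binding step 1.5 h, 37 °C, antibody labelling 20 min, ice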
Starred values were filed as active, the others as inactive; i = inactive; nt = not tested or not shown; ! = not active in a repeat. Compounds with a hit are over-represented: about 1% of the library has one in this group of screens.

SMILES	UPR XBP1 act	UPR CHOP act	B2AR ag	T cell HTS
CC(=O)N1N=C2/C(=C/c3ccccc3)CCCC2C1c1ccccc1 (stereo unspecified)	-4	2	-3	71*
CCOC(=O)CSc1nc(COc2ccccc2)nc2ccccc12	-3	-3	8	47*
COc1ccc(NC(=O)COC(=O)C(NC(=O)c2ccc(C)cc2)C(C)C)cn1 (stereo unspecified)	0	0	0	295
Cc1cccn2c(=O)c3cc(C(=O)NC4CCCCC4)c(=N)n(Cc4ccccc4)c3nc12	-3	8	32	587
O=C(CSc1nnnn1-c1ccc(F)cc1)Nc1ccc(N2CCOCC2)c(Cl)c1	-1	-3	-1	248
Cc1cc2cc(C=O)c(Cl)nc2cc1C	0	3	48*	516
CSCCNC(=O)c1ccc(C(C)(C)C)cc1	-4	3	-7	271
O=C(NC1CC1)c1sc2cc(F)ccc2c1Cl	2	3	-4	401
O=C(c1ccc(Cl)cc1)C(CN1CCCCC1)c1ccccc1 (stereo unspecified)	-8	203*	3	175
COc1ccc(CCn2c(=N)c(C(=O)NC3CCCC3)cc3c(=O)n4cccc(C)c4nc32)cc1	4	0	11	516
C#CCOCCOCCOCCNc1nc(N2CCN(C(=O)CCCCCCCCCCNC(=O)[C@@H](CCSC)n3cc(CCO)nn3)CC2)nc(N2CCN(C(=O)CCCCCCCCCCNC(=O)[C@H]([C@@H](C)CC)n3cc(CCCCN=C(N)N)nn3)CC2)n1	0	2	78*	528
CCc1c(C)sc(NC(=O)C2CC2c2ccccc2)c1C(N)=O (stereo unspecified)	-1	2	-9	308
COC(=O)c1ccc(COc2ccccc2/C=C/C(=O)c2ccc(OCC(=O)O)cc2)cc1	0	3	47*	438
O=C(CCN1C(=O)/C(=C/c2ccccc2)SC1=S)N1CCCCCC1	0	10	0	274
COc1cc(C(=O)NC(=S)NC(C)C)cc(OC)c1OC	2	-2	78*	232
O=C(N/N=C/c1cccc(O)c1)c1cc(-c2ccccc2)nc2ccccc12	-2	5	-5	119
O=C(Nc1ccccc1)N1CCc2c([nH]c3ccccc23)C1C(F)(F)F (stereo unspecified)	-2	1	17	32*
CCn1c(O)c(N=NC(=O)c2ccc(CSc3nncn3C)cc2)c2ccccc21	-1	-1	53*	236
CC1(C)C(=O)C=CC(=O)C(C)(C)C(=O)C=CC(=O)C(C)(C)C2=CC=C(O2)C(C)(C)C(=O)C=CC1=O	nt	nt	62*	nt
Cc1cccn2c(=O)c3cc(C(=O)NC4CCCC4)c(=N)n(CCc4ccccc4)c3nc12	2	3	79*	239
N/C(=N\OC(=O)C(c1ccccc1)c1ccccc1)c1ccccn1	-3	0	58*	153
COc1ccc(C(=O)c2cnc[nH]2)cc1OC	-1	1	-9	110
COc1cccc(-n2c(N)c(C(=O)Nc3c(C)n(C)n(-c4ccccc4)c3=O)c3nc4ccccc4nc32)c1	-2	2	66*	306
O=[N+]([O-])c1c(NCCCO)cc(Sc2nc3ccccc3s2)c2nonc12	-7	-9	96*	208
Brc1cc(Br)c2nc(-c3cccs3)ccc2c1	2	3	-5	544
COc1cc(/C=C(\C#N)c2nc3ccccc3s2)ccc1OCC(=O)Nc1ccccc1	nt	nt	76*	498
O=C(c1ccccc1)N1CCN(Cc2c[nH]c3ccccc23)CC1	1	1	3	163
CCCCOc1ccc(C(=O)N/N=C/c2ccc(OCCN3CCCCC3)c(OC)c2)cc1	-1	3	43*	643
O=S(=O)(c1ccc(N2CCC(c3ccc(Cl)cc3)=N2)cc1)N(CCO)CCO	4	1	7	562
C[C@@H]1COC(=O)[C@H](Cc2ccc(F)cc2)CC/C=C\C[C@@H](CC(=O)NCCO)C(=O)N1	-2	-2	-3	60*

Bioassay records (PubChem BioAssay)
